In ChEMBL document CHEMBL3232792, “Cyclic secondary sulfonamides: unusually good inhibitors of cancer-related carbonic anhydrase enzymes” (J Med Chem, 2014):

What was measured:
Carbonic anhydrase 2 = Carbonic anhydrase 2 (Homo sapiens, UniProt P00918); test: Inhibition of human recombinant carbonic anhydrase 2 expressed in Escherichia coli by stopped flow CO2 hydration assay
Carbonic anhydrase 9 = Carbonic anhydrase 9 (Homo sapiens, UniProt Q16790); test: Inhibition of human recombinant carbonic anhydrase 9 expressed in Escherichia coli by stopped flow CO2 hydration assay
In short: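 Recombinant human CA IX produced in E. coli, used at 8.0 nM; CO2 hydration activity followed by stopped-flow. IC50 is taken from seven-concentration dose–response curves fitted by nonlinear least squares, mean of at least three determinations. Ki is derived by Cheng–Prusoff, Ki = IC50/(1 + [S]/Km), where [S] is the CO2 concentration used.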

Carbonic anhydrase 1 = Carbonic anhydrase 1 (Homo sapiens, UniProt P00915); test: Inhibition of human recombinant carbonic anhydrase 1 expressed in Escherichia coli by stopped flow CO2 hydration assay
Carbonic anhydrase 4 = Carbonic anhydrase 4 (Homo sapiens, UniProt P22748)
[1] = target: Carbonic anhydrase 5B, mitochondrial (Homo sapiens, UniProt Q9Y2D0)
Carbonic anhydrase 7 = Carbonic anhydrase 7 (Homo sapiens, UniProt P43166)
[2] = target: Carbonic anhydrase 5A, mitochondrial (Homo sapiens, UniProt P35218)
Chain of Carbonic anhydrase 5A, mitochondrial (P35218 whole entry): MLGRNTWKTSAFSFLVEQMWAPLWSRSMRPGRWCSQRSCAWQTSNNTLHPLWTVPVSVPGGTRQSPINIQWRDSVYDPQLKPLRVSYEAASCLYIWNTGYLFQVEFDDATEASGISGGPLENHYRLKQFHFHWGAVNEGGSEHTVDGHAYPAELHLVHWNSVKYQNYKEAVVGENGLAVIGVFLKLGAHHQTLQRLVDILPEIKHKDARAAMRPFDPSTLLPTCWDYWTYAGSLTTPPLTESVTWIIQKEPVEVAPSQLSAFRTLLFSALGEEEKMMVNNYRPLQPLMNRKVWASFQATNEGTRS

Chain of Carbonic anhydrase 1 (P00915 whole entry): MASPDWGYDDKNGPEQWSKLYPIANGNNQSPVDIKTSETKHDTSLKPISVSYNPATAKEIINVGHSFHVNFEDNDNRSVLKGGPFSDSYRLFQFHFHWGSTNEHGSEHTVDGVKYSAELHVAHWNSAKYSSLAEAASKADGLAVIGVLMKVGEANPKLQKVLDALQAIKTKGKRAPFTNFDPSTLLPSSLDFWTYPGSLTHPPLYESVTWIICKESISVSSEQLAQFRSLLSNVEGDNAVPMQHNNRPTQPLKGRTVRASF
Chain of Carbonic anhydrase 7 (P43166 whole entry): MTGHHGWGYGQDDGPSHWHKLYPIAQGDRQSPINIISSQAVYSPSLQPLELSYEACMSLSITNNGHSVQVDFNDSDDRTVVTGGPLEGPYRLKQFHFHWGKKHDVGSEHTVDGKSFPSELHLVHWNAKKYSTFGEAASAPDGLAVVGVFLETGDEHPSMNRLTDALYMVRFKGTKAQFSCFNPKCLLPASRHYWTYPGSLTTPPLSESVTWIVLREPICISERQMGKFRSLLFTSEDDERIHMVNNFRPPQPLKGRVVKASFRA
Chain of Carbonic anhydrase 4 (P22748 whole entry): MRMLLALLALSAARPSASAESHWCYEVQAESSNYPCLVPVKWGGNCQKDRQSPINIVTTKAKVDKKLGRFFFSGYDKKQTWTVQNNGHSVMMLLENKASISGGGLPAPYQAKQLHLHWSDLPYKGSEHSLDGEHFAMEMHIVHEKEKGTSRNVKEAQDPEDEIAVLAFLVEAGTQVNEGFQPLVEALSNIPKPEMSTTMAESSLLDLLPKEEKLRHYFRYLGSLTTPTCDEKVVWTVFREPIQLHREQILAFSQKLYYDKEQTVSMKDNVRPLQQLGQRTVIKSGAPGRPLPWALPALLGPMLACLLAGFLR
Chain of Carbonic anhydrase 5B, mitochondrial (Q9Y2D0 whole entry): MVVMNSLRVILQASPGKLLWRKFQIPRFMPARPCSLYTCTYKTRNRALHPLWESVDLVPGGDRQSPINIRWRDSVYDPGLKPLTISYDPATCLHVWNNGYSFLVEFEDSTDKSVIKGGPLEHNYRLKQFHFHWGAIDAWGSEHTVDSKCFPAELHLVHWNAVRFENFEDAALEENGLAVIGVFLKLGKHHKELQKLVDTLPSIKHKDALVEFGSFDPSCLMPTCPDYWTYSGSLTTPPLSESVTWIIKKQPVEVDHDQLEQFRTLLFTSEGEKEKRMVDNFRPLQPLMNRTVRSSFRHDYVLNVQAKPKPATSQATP

| SMILES | Ki (Carbonic anhydrase 2) [nM] | Ki (Carbonic anhydrase 9) [nM] | Ki (Carbonic anhydrase 1) [nM] | also measured |
| --- | --- | --- | --- | --- |
| O=C1NS(=O)(=O)c2cc(-n3cc(-c4ccccc4C(F)(F)F)nn3)ccc21 | > 50000 | 443 | – | – |
| COc1ccc(-c2cn(-c3ccc4c(c3)S(=O)(=O)NC4=O)nn2)cc1 | > 50000 | 341 | – | – |
| O=C1NS(=O)(=O)c2cc(-n3cc(CO[C@@H]4O[C@H](CO)[C@@H](O)[C@H](O)[C@H]4O)nn3)ccc21 | > 50000 | 49.5 | > 50000 | – |
| O=C1NS(=O)(=O)c2cc(-n3cc(-c4ccccc4)nn3)ccc21 | – | 484 | > 50000 | – |
| Cc1cc(-c2cn(-c3ccc4c(c3)S(=O)(=O)NC4=O)nn2)ccc1F | – | 47.8 | > 50000 | – |
| COc1ccc(-c2cn(-c3ccc4c(c3)S(=O)(=O)NC4=O)nn2)c(C)c1 | > 50000 | 95.7 | – | – |
| [N-]=[N+]=Nc1ccc2c(c1)S(=O)(=O)NC2=O | – | 466 | – | – |
| Nc1ccc2c(c1)S(=O)(=O)NC2=O | > 50000 | 610 | > 50000 | – |
| O=C1NS(=O)(=O)c2ccccc21 [SACCHARIN] | – | – | – | Ki (Carbonic anhydrase 4): 7920 nM; Ki [1]: 7210 nM; pKa (physchem): 1.3; Ki (Carbonic anhydrase 7): 10 nM; Ki [2]: 10100 nM |
| Cc1cccc(-c2cn(-c3ccc4c(c3)S(=O)(=O)NC4=O)nn2)c1 | – | 89.7 | > 50000 | – |
| O=C1NS(=O)(=O)c2cc([N+](=O)[O-])ccc21 | > 50000 | – | > 50000 | – |
